In ChEMBL document CHEMBL3576829, “Design, synthesis and evaluation of scutellarein-O-alkylamines as multifunctional agents for the treatment of Alzheimer's disease” (Eur J Med Chem, 2015):

Columns and labels:
Acetylcholinesterase [1] = biological target: Acetylcholinesterase (Electrophorus electricus, UniProt O42275); test: Inhibition of electric eel AChE using acetylthiocholine iodide as substrate after 15 mins by Ellman's method
Rattus norvegicus = species on record: Rattus norvegicus; test: Selectivity index, ratio of IC50 for rat serum BuChE to IC50 for rat cortex AChE
Acetylcholinesterase [2] = biological target: T1, Acetylcholinesterase (Rattus norvegicus, UniProt P37136); test: Inhibition of AChE in rat cortex using acetylthiocholine iodide as substrate after 15 mins by Ellman's method
T1 sequence (P37136 whole entry): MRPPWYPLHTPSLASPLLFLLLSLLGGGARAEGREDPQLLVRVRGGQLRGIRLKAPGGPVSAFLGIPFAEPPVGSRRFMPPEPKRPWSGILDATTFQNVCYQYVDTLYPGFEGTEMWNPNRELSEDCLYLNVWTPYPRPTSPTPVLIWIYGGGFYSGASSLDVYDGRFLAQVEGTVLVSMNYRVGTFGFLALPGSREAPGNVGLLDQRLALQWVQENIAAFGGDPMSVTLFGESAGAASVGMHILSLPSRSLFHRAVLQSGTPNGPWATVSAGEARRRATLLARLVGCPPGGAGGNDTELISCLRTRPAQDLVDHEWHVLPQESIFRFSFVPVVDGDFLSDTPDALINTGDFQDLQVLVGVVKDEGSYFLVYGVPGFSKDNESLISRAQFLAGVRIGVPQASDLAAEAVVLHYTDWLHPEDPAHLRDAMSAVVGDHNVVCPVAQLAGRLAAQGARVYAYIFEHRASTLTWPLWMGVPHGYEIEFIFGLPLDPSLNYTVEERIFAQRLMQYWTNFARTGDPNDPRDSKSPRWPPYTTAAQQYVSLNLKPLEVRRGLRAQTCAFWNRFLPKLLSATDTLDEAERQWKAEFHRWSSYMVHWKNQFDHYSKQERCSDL

[3] = Inhibition of BuChE in rat serum using butyrylthiocholine iodide as substrate after 15 mins by Ellman's method; settings: 0.25 h
How it was run: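 Rat serum (25%, 10 µL) in 100 µL with 1 mmol/L butyrylthiocholine iodide stock, pH 7.4 phosphate buffer and graded inhibitor levels, 37°C for 15 min; DTNB (0.2%) then added and absorbance read at 405 nm.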

Acetylcholinesterase (Electrophorus electricus, UniProt O42275), sequence (O42275 whole entry): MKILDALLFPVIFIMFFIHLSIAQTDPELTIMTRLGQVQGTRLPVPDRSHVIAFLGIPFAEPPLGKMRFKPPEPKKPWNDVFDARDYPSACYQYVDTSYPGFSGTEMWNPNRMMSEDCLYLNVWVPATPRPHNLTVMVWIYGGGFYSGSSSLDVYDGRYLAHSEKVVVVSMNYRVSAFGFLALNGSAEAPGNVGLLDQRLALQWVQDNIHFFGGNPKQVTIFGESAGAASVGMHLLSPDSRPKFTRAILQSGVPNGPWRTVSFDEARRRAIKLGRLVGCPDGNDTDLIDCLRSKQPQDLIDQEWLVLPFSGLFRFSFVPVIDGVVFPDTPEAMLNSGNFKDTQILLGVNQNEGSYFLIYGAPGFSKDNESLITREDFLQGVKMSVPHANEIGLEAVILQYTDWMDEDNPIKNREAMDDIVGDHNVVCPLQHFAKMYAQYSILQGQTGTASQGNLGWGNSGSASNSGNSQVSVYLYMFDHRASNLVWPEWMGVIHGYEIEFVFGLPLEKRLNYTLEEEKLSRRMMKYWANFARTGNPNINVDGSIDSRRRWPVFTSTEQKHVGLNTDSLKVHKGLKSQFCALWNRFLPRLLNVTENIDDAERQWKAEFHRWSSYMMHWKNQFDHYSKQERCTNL

SMILES | IC50 (Acetylcholinesterase [1]) [µM] | Ratio IC50 (Rattus norvegicus) | IC50 (Acetylcholinesterase [2]) [µM] | IC50 [3] [µM]
CCN(CCCOc1cccc(-c2cc(=O)c3c(O)c(OC)c(OC)cc3o2)c1)Cc1ccccc1OC | 4.5 | 152 | 1.58 | 240
COc1cc2oc(-c3ccc(OCCCN4CCN(C)CC4)cc3)cc(=O)c2c(OC)c1OC | 34.7 | > 60.2 | 8.3 | > 500
COc1ccccc1CN(C)CCCOc1cccc(-c2cc(=O)c3c(O)c(OC)c(OC)cc3o2)c1 | 28.6 | 43.7 | 8.1 | 354
COc1cc2oc(-c3cccc(OCCCN4CCN(C)CC4)c3)cc(=O)c2c(OC)c1OC | 35.2 | > 66.9 | 7.47 | > 500
COc1ccccc1CN(C)CCOc1cccc(-c2cc(=O)c3c(OC)c(OC)c(OC)cc3o2)c1 | 2.49 | 9.8 | 3.22 | 31.4
CCN(CCCOc1cccc(-c2cc(=O)c3c(OC)c(OC)c(OC)cc3o2)c1)Cc1ccccc1 | 20.4 | 18.7 | 5.4 | 101
COc1cc2oc(-c3cccc(OCCN(C)Cc4ccccc4)c3)cc(=O)c2c(OC)c1OC | 35.7 | 9.6 | 9.2 | 87.9
COc1cc2oc(-c3cccc(OCCCN4CCN(Cc5ccccc5)CC4)c3)cc(=O)c2c(OC)c1OC | 1.59 | 47.7 | 3.12 | 149
COc1ccccc1CN(C)CCCCCCOc1cccc(-c2cc(=O)c3c(OC)c(OC)c(OC)cc3o2)c1 | 4.5 | 63.2 | 0.96 | 60.7
COc1cc2oc(-c3cccc(OCCCCCCN(C)Cc4ccccc4)c3)cc(=O)c2c(OC)c1OC | 6.13 | 36.9 | 2.13 | 78.7
CCN(CCCOc1cccc(-c2cc(=O)c3c(OC)c(OC)c(OC)cc3o2)c1)Cc1ccccc1OC | 1.78 | 234 | 0.33 | 77.2
CCN(CCCCOc1cccc(-c2cc(=O)c3c(OC)c(OC)c(OC)cc3o2)c1)Cc1ccccc1OC | 2.37 | 97.9 | 0.8 | 78.3
COc1cc2oc(-c3cccc(OCCN4CCN(C)CC4)c3)cc(=O)c2c(OC)c1OC | 22.5 | > 61 | 8.2 | > 500
COc1ccccc1CN(C)CCCCOc1cccc(-c2cc(=O)c3c(OC)c(OC)c(OC)cc3o2)c1 | 12.2 | 32.6 | 2.61 | 85
COc1cc2oc(-c3ccc(OCCCN(C)Cc4ccccc4)cc3)cc(=O)c2c(OC)c1OC | 11.5 | 51.8 | 2.62 | 136
COc1cc2oc(-c3cccc(OCCCCCCN4CCN(Cc5ccccc5)CC4)c3)cc(=O)c2c(OC)c1OC | 21.4 | > 68.2 | 7.33 | > 500
COc1ccccc1CN(C)CCCOc1cccc(-c2cc(=O)c3c(OC)c(OC)c(OC)cc3o2)c1 | 1.59 | 198 | 0.38 | 75.4
COc1cc2oc(-c3ccc(OCCCCN4CCN(C)CC4)cc3)cc(=O)c2c(OC)c1OC | 5.27 | 136 | 1.07 | 146
COc1ccccc1CN(C)CCCCOc1cccc(-c2cc(=O)c3c(O)c(OC)c(OC)cc3o2)c1 | 31 | > 64.7 | 7.73 | > 500
COc1ccccc1CN(C)CCCCOc1ccc(-c2cc(=O)c3c(O)c(OC)c(OC)cc3o2)cc1 | 14.4 | > 146 | 3.43 | > 500
COc1cc2oc(-c3ccc(OCCCCN4CCN(Cc5ccccc5)CC4)cc3)cc(=O)c2c(OC)c1OC | 8.53 | 51.1 | 2.56 | 131
COc1cc2oc(-c3cccc(OCCCN(C)Cc4ccccc4)c3)cc(=O)c2c(OC)c1OC | 25 | 22.7 | 5.17 | 117

SMILES | IC50 (Acetylcholinesterase [1]) [µM] | Ratio IC50 (Rattus norvegicus) | IC50 (Acetylcholinesterase [2]) [µM] | IC50 [3] [µM]
COc1cc2oc(-c3ccc(OCCCN4CCN(Cc5ccccc5)CC4)cc3)cc(=O)c2c(OC)c1OC | 8.7 | > 278 | 1.8 | > 500
CCN(CCCCCCOc1cccc(-c2cc(=O)c3c(O)c(OC)c(OC)cc3o2)c1)Cc1ccccc1OC | 0.77 | 381 | 1.27 | 484
O=c1cc(-c2ccc(O)cc2)oc2cc(O)c(O)c(O)c12 [SCUTELLAREIN] | – | – | > 500 | > 500
COc1cc2oc(-c3cccc(OCCN4CCN(Cc5ccccc5)CC4)c3)cc(=O)c2c(OC)c1OC | 2.91 | > 424 | 1.18 | > 500
CCN(CCCOc1ccc(-c2cc(=O)c3c(OC)c(OC)c(OC)cc3o2)cc1)Cc1ccccc1 | 7.3 | 39.9 | 2.04 | 81.3
CCN(CCCCCCOc1cccc(-c2cc(=O)c3c(OC)c(OC)c(OC)cc3o2)c1)Cc1ccccc1OC | 1.3 | 189 | 0.22 | 41.6
COc1ccccc1CN(C)CCCOc1ccc(-c2cc(=O)c3c(OC)c(OC)c(OC)cc3o2)cc1 | 8.6 | 61.1 | 1.76 | 108
CCN(CCOc1cccc(-c2cc(=O)c3c(OC)c(OC)c(OC)cc3o2)c1)Cc1ccccc1 | 3.8 | 23.6 | 3.37 | 79.6
COc1cc2oc(-c3cccc(OCCCCN(C)Cc4ccccc4)c3)cc(=O)c2c(OC)c1OC | 18.4 | 20 | 4.53 | 90.7
CCN(CCCCCCOc1cccc(-c2cc(=O)c3c(OC)c(OC)c(OC)cc3o2)c1)Cc1ccccc1 | 12.2 | 25.7 | 2.03 | 52.1
COc1ccccc1CN(C)CCCCCCOc1ccc(-c2cc(=O)c3c(OC)c(OC)c(OC)cc3o2)cc1 | 2.23 | 214 | 0.45 | 96.1
COc1ccccc1CN(C)CCCOc1ccc(-c2cc(=O)c3c(O)c(OC)c(OC)cc3o2)cc1 | 31.1 | > 100 | 5 | > 500
COc1cc2oc(-c3ccc(OCCCCCCN(C)Cc4ccccc4)cc3)cc(=O)c2c(OC)c1OC | 5.4 | 85.5 | 0.99 | 84.6
COc1ccccc1CN(C)CCCCCCOc1ccc(-c2cc(=O)c3c(O)c(OC)c(OC)cc3o2)cc1 | 22.6 | > 98.6 | 5.07 | > 500
COc1ccccc1CN(C)CCCCCCOc1cccc(-c2cc(=O)c3c(O)c(OC)c(OC)cc3o2)c1 | 5.8 | 254 | 1.59 | 404
COc1cc2oc(-c3cccc(OCCCCN4CCN(C)CC4)c3)cc(=O)c2c(OC)c1OC | 1.15 | > 2000 | 0.25 | > 500
COc1cc2oc(-c3cccc(OCCCCN4CCN(Cc5ccccc5)CC4)c3)cc(=O)c2c(OC)c1OC | 25.3 | 27 | 4.03 | 109
COc1cc2oc(-c3ccc(OCCCCCCN4CCN(Cc5ccccc5)CC4)cc3)cc(=O)c2c(OC)c1OC | 26.5 | > 62 | 8.07 | > 500
CCN(CCCCOc1cccc(-c2cc(=O)c3c(OC)c(OC)c(OC)cc3o2)c1)Cc1ccccc1 | 8.3 | 27 | 2.35 | 63.4
CCN(CCCCCCOc1ccc(-c2cc(=O)c3c(OC)c(OC)c(OC)cc3o2)cc1)Cc1ccccc1 | 2.83 | > 1470 | 0.34 | > 500
CCN(CCCCOc1cccc(-c2cc(=O)c3c(O)c(OC)c(OC)cc3o2)c1)Cc1ccccc1OC | 7.97 | > 208 | 2.4 | > 500
